Type in all cases: functional
The test system of one assay is FM3A. Description: Antitumor activity against murine mammary carcinoma FM3A cells. The settings on record: Mus musculus; read-out: MIC. Summed up: (§1)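 Tumor cell proliferation assay. Murine leukemia L1210 and murine mammary carcinoma FM3A cells were grown in culture with the compound. The value is the concentration inhibiting cell proliferation by 50%.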
The subject of assay [1] is Human alphaherpesvirus 2. Description: In vitro minimum inhibitory concentration to inhibit HSV-2 (196)-induced cytopathogenicity in PRK cells by 50%. An outline of the steps:
(§2)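 Antiviral read-out was virus-induced cytopathogenicity in primary rabbit kidney (PRK) cell cultures. The value is the compound concentration needed to reduce cytopathogenicity by 50%.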
A general note: Cytopathic effects are the visible damage that an infection or toxin causes in cultured cells.

In assay [2] the test system is Bovine alphaherpesvirus 1. The experiment in a line: In vitro minimum inhibitory concentration to inhibit BHV-1-induced cytopathogenicity in PRK cells by 50%. An outline of the steps: as §2
Assay [3] is described as follows: In vitro minimum inhibitory concentration to inhibit […] (incorporation of [methyl-3H]dThd) in PRK cells by 50%.
The subject of assay [4] is Human alphaherpesvirus 2. Description: In vitro minimum inhibitory concentration to inhibit HSV-2 (Lyons)-induced cytopathogenicity in PRK cells by 50%. Summed up: as §2
The subject of assay [5] is Human alphaherpesvirus 3. Description: In vitro minimum inhibitory concentration to inhibit VZV (Oka)-induced cytopathogenicity in HEL cells by 50%.
For the next assay, the system named is Suid alphaherpesvirus 1. Description: In vitro minimum inhibitory concentration to inhibit SHV-1-induced cytopathogenicity in PRK cells by 50%. An outline of the steps: as §2
For assay [6], the system named is Human alphaherpesvirus 3. Description: In vitro minimum inhibitory concentration to inhibit thymidine deficient VZV (YSR)-induced cytopathogenicity in HEL cells by 50%.
The subject of assay [7] is Human alphaherpesvirus 3. Description: In vitro minimum inhibitory concentration to inhibit VZV (YS)-induced cytopathogenicity in HEL cells by 50%.
The test system of assay [8] is Cytomegalovirus. Description: In vitro minimum inhibitory concentration to inhibit CMV (AD-169)-induced cytopathogenicity in HEL cells by 50%. The settings on record: Human betaherpesvirus 5.
The subject of assay [9] is Human alphaherpesvirus 1. Description: In vitro minimum inhibitory concentration to inhibit thymidine deficient HSV-1 (B2006)-induced cytopathogenicity in PRK cells by 50%. Summed up:
as §2

In assay [10] the test system is Human alphaherpesvirus 1. The experiment in a line: In vitro minimum inhibitory concentration to inhibit thymidine deficient HSV-1 (VMV 1837)- induced cytopathogenicity in PRK cells by 50%. Summed up:
as §2

The next assay deals with L1210. Description: Antitumor activity against murine leukemia L1210 cells. As to conditions: Mus musculus; read-out: MIC. Summed up:
as §1

In assay [11] the test system is Cytomegalovirus. Description: In vitro minimum inhibitory concentration to inhibit CMV (Davis)-induced cytopathogenicity in HEL cells by 50%. As to conditions: Human betaherpesvirus 5.
In assay [12] the test system is Human alphaherpesvirus 2. The experiment in a line: In vitro minimum inhibitory concentration to inhibit HSV-2 (G)-induced cytopathogenicity in PRK cells by 50%. Summed up:
as §2

Assay [13] concerns Human alphaherpesvirus 1. Description: In vitro minimum inhibitory concentration to inhibit HSV-1 (McIntyre)-induced cytopathogenicity in PRK cells by 50%. Summed up:
as §2

A further assay concerns Equid alphaherpesvirus 1. The experiment in a line: In vitro minimum inhibitory concentration to inhibit EHV-1-induced cytopathogenicity in PRK cells by 50%. An outline of the steps: as §2
Assay [14] has as its system Human alphaherpesvirus 1. The experiment in a line: In vitro minimum inhibitory concentration to inhibit HSV-1 (KOS)-induced cytopathogenicity in primary rabbit kidney cells by 50%. Summed up: as §2
Assay [15] relates to Human alphaherpesvirus 1. The experiment in a line: In vitro minimum inhibitory concentration to inhibit HSV-1 (F)-induced cytopathogenicity in primary rabbit kidney cells by 50%. Summed up:
as §2

≈ marks a conversion by molar mass, not a printed value. Bounds are passed on as bounds.

On to `Cn1c(N)nc2c(ncn2COCCO)c1=O`, for which the IC50 in the assay on FM3A and in the assay on L1210 was above 100 µg/mL each time. Besides, the MIC with Human alphaherpesvirus 2 [1] was 2 µg/mL (≈ 8.36 µM); in assay [2] it was above 400 µg/mL; in assay [3] (Oryctolagus cuniculus), above 400 µg/mL; against Human alphaherpesvirus 2 [4], 2 µg/mL (≈ 8.36 µM); in the assay with Human alphaherpesvirus 3 [5], 20 µg/mL (≈ 83.6 µM); in the assay on Suid alphaherpesvirus 1, 70 µg/mL (≈ 293 µM). Further, the MIC is above 100 µg/mL in the assay with Human alphaherpesvirus 3 [6]; 20 µg/mL (≈ 83.6 µM) with Human alphaherpesvirus 3 [7]; above 100 µg/mL in the assay on Cytomegalovirus [8]; 300 µg/mL (≈ 1250 µM) with Human alphaherpesvirus 1 [9]; 300 µg/mL (≈ 1250 µM) in the assay on Human alphaherpesvirus 1 [10]; above 100 µg/mL with Cytomegalovirus [11]. The MIC against Human alphaherpesvirus 2 [12] was found to be 1 µg/mL (≈ 4.18 µM); in the assay on Human alphaherpesvirus 1 [13], 2 µg/mL (≈ 8.36 µM); in the assay with Equid alphaherpesvirus 1, 10 µg/mL (≈ 41.8 µM); against Human alphaherpesvirus 1 [14], 1 µg/mL (≈ 4.18 µM); with Human alphaherpesvirus 1 [15], 2 µg/mL (≈ 8.36 µM).

Consider `Nc1nc2c(ncn2COCCO)c(=O)[nH]1` [ACYCLOVIR], for which the MIC against Human alphaherpesvirus 2 [1] was determined as 0.07 µg/mL (≈ 0.311 µM); in assay [2], 7 µg/mL (≈ 31.1 µM); in [3], 8 µg/mL (≈ 35.5 µM); against Human alphaherpesvirus 2 [4] it was 0.2 µg/mL (≈ 0.888 µM); with Suid alphaherpesvirus 1, 7 µg/mL (≈ 31.1 µM); in the assay on Human alphaherpesvirus 1 [9] it was 20 µg/mL (≈ 88.8 µM). Also, the MIC worked out at 20 µg/mL (≈ 88.8 µM) with Human alphaherpesvirus 1 [10]; 20 µg/mL (≈ 88.8 µM) with Cytomegalovirus [11]; 0.07 µg/mL (≈ 0.311 µM) in the assay on Human alphaherpesvirus 2 [12]; 0.2 µg/mL (≈ 0.888 µM) against Human alphaherpesvirus 1 [13]; 0.2 µg/mL (≈ 0.888 µM) with Equid alphaherpesvirus 1; 0.2 µg/mL (≈ 0.888 µM) against Human alphaherpesvirus 1 [14]. The same compound yielded an MIC against Human alphaherpesvirus 1 [15] of 0.1 µg/mL (≈ 0.444 µM).

Take `CNc1nc(O)c2ncn(COCCO)c2n1`: the IC50 in the assay on FM3A and in the assay with L1210 was above 100 µg/mL throughout. The MIC was above 400 µg/mL in the assay with Human alphaherpesvirus 2 [1]; above 400 µg/mL in assay [2]; above 400 µg/mL in [3] (Oryctolagus cuniculus); above 400 µg/mL with Human alphaherpesvirus 2 [4]; above 100 µg/mL against Human alphaherpesvirus 3 [5]; above 400 µg/mL in the assay on Suid alphaherpesvirus 1. In addition, the MIC in the assay with Human alphaherpesvirus 3 [6] is above 100 µg/mL; with Human alphaherpesvirus 3 [7] it was above 100 µg/mL; in the assay with Cytomegalovirus [8], above 100 µg/mL; in the assay with Human alphaherpesvirus 1 [9], above 400 µg/mL; in the assay with Human alphaherpesvirus 1 [10] it was above 400 µg/mL; against Cytomegalovirus [11] it was above 100 µg/mL. Also, the MIC was 300 µg/mL (≈ 1250 µM) in the assay on Human alphaherpesvirus 2 [12]; above 400 µg/mL against Human alphaherpesvirus 1 [13]; above 400 µg/mL in the assay with Equid alphaherpesvirus 1; above 400 µg/mL against Human alphaherpesvirus 1 [14]; above 400 µg/mL with Human alphaherpesvirus 1 [15].

For the compound `Cc1cn2c(=O)c3ncn(COCCO)c3nc2n1C`, the IC50 in the assay on FM3A and in the assay with L1210 was above 100 µg/mL throughout. In addition, the MIC was above 400 µg/mL in the assay with Human alphaherpesvirus 2 [1]; above 400 µg/mL in assay [2]; above 4000 µg/mL in assay [3] (Oryctolagus cuniculus); above 400 µg/mL against Human alphaherpesvirus 2 [4]; above 100 µg/mL in the assay with Human alphaherpesvirus 3 [5]; above 400 µg/mL in the assay with Suid alphaherpesvirus 1. For the same compound, the MIC in the assay on Human alphaherpesvirus 3 [6] is above 100 µg/mL; in the assay on Human alphaherpesvirus 3 [7] it was above 100 µg/mL; against Cytomegalovirus [8], above 100 µg/mL; with Human alphaherpesvirus 1 [9], above 400 µg/mL; against Human alphaherpesvirus 1 [10], above 400 µg/mL; against Cytomegalovirus [11], above 100 µg/mL. The MIC against Human alphaherpesvirus 2 [12], against Human alphaherpesvirus 1 [13], in the assay on Equid alphaherpesvirus 1, in the assay with Human alphaherpesvirus 1 [14] and with Human alphaherpesvirus 1 [15] was above 400 µg/mL in each case.

With `Cc1cn2c([O-])c3c(nc2n1)[n+](COCCO)cn3C`, the IC50 in the assay on FM3A and in the assay with L1210 was above 100 µg/mL in each case. In addition, the MIC against Human alphaherpesvirus 2 [1] is 70 µg/mL (≈ 252 µM); in [2] it was above 400 µg/mL; in assay [3] (Oryctolagus cuniculus), above 400 µg/mL; against Human alphaherpesvirus 2 [4] it was 70 µg/mL (≈ 252 µM); with Human alphaherpesvirus 3 [5], above 100 µg/mL; in the assay with Suid alphaherpesvirus 1, above 400 µg/mL. In addition, the MIC was above 100 µg/mL against Human alphaherpesvirus 3 [6]; above 100 µg/mL against Human alphaherpesvirus 3 [7]; above 100 µg/mL against Cytomegalovirus [8]; above 400 µg/mL in the assay on Human alphaherpesvirus 1 [9]; above 400 µg/mL against Human alphaherpesvirus 1 [10]; above 100 µg/mL in the assay with Cytomegalovirus [11]. Further, the MIC with Human alphaherpesvirus 2 [12] is 70 µg/mL (≈ 252 µM); in the assay on Human alphaherpesvirus 1 [13] it was 70 µg/mL (≈ 252 µM); against Equid alphaherpesvirus 1, above 400 µg/mL; against Human alphaherpesvirus 1 [14], 70 µg/mL (≈ 252 µM); against Human alphaherpesvirus 1 [15], 70 µg/mL (≈ 252 µM).

As to `Cn1c[n+](COCCO)c2nc(N)nc([O-])c21.O=S(=O)(O)O`, the IC50 with FM3A and with L1210 was above 100 µg/mL throughout. Further, the MIC in the assay with Human alphaherpesvirus 2 [1] is 100 µg/mL; in [2], above 400 µg/mL; in [3] (Oryctolagus cuniculus), above 400 µg/mL; against Human alphaherpesvirus 2 [4] it was 100 µg/mL; with Human alphaherpesvirus 3 [5], above 100 µg/mL; in the assay on Suid alphaherpesvirus 1, above 400 µg/mL. The MIC was above 100 µg/mL in the assay with Human alphaherpesvirus 3 [6]; above 100 µg/mL in the assay on Human alphaherpesvirus 3 [7]; above 100 µg/mL with Cytomegalovirus [8]; above 400 µg/mL with Human alphaherpesvirus 1 [9]; above 400 µg/mL against Human alphaherpesvirus 1 [10]; above 100 µg/mL in the assay on Cytomegalovirus [11]. Also, the MIC was 40 µg/mL in the assay on Human alphaherpesvirus 2 [12]; 70 µg/mL with Human alphaherpesvirus 1 [13]; above 400 µg/mL against Equid alphaherpesvirus 1; 70 µg/mL against Human alphaherpesvirus 1 [14]; 70 µg/mL against Human alphaherpesvirus 1 [15].

Consider `Cc1cn2c(O)c3ncn(COCCO)c3nc2n1`, for which the IC50 with FM3A and in the assay with L1210 was above 100 µg/mL each time. The MIC against Human alphaherpesvirus 2 [1] is 0.7 µg/mL (≈ 2.66 µM); in assay [2], above 400 µg/mL; in assay [3] (Oryctolagus cuniculus), 257 µg/mL (≈ 976 µM); in the assay with Human alphaherpesvirus 2 [4], 2 µg/mL (≈ 7.6 µM); against Human alphaherpesvirus 3 [5], 20 µg/mL (≈ 76 µM); against Suid alphaherpesvirus 1, above 400 µg/mL. The MIC is above 100 µg/mL in the assay on Human alphaherpesvirus 3 [6]; 20 µg/mL (≈ 76 µM) in the assay on Human alphaherpesvirus 3 [7]; above 100 µg/mL with Cytomegalovirus [8]; 400 µg/mL (≈ 1520 µM) in the assay with Human alphaherpesvirus 1 [9]; 400 µg/mL (≈ 1520 µM) with Human alphaherpesvirus 1 [10]; above 100 µg/mL against Cytomegalovirus [11]. Moreover, the MIC against Human alphaherpesvirus 2 [12] amounted to 0.7 µg/mL (≈ 2.66 µM); in the assay on Human alphaherpesvirus 1 [13], 2 µg/mL (≈ 7.6 µM); with Equid alphaherpesvirus 1 it was 20 µg/mL (≈ 76 µM); in the assay on Human alphaherpesvirus 1 [14], 2 µg/mL (≈ 7.6 µM); against Human alphaherpesvirus 1 [15] it was 2 µg/mL (≈ 7.6 µM).
